{
  "source": "ChEMBL document CHEMBL4316598",
  "about": "“Synthesis, antiproliferative and apoptosis induction potential activities of novel bis(indolyl)hydrazide-hydrazone derivatives” (Bioorg Med Chem, 2019)",
  "key": {"MCF7 [1]": {"system": "MCF7", "test": "Induction of ERK/MAPK signal transduction pathway in human MCF7 cells assessed as increase in c-jun level", "assay_type": "cell-based"}, "MCF7 [2]": {"system": "MCF7", "test": "Induction of caspase-dependent apoptosis in human MCF7 cells assessed as activation of caspase-7 at 1 to 3 uM after 24 hrs by Western blot analysis", "assay_type": "functional, cell-based", "method_in_brief": "(§1)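 Cells were treated at 1, 3 and 5 µM for 24 h at 37 °C. Lysis was in ice-cold Triton X-100 buffer with protease and phosphatase inhibitors; nuclear proteins were extracted separately. Protein was quantified by BCA. Lysates were separated by electrophoresis, transferred to nitrocellulose and blocked in non-fat milk for 1 h. Primary antibody was applied overnight at 4 °C and secondary for 1 h at 28 °C. Detection was by enhanced chemiluminescence.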"}, "HeLa [3]": {"system": "HeLa", "test": "Induction of apoptosis in human HeLa cells assessed as up-regulation of total p53 level at 5 uM after 12 hrs by sandwich ELISA", "assay_type": "functional, cell-based", "method_in_brief": "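Cells were treated at 5 µM for 12, 24 and 48 h. Lysis was in ice-cold lysis buffer with 1 mM PMSF (5 min on ice), followed by three freeze-thaw cycles and a 10 min spin at 4 °C. Acetylated and total p53 were measured in the supernatant by kit sandwich ELISA, read at 450 nm. The control index is sample absorbance divided by that of untreated cells at the same time. Values are mean ± SD of triplicate experiments.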"}, "HeLa [4]": {"system": "HeLa", "test": "Induction of caspase-dependent apoptosis in human HeLa cells assessed as activation of caspase-3 at 1 to 3 uM after 24 hrs by Western blot analysis", "assay_type": "functional, cell-based", "method_in_brief": "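Cleaved caspase-3 immunoblot. Cells were exposed at 1, 3 and 5 µM for 24 h at 37 °C, with paclitaxel 3 µM as positive control. Lysis was in ice-cold Triton X-100 buffer, and protein was measured by BCA. Lysates were separated by electrophoresis, transferred to nitrocellulose and blocked in milk. Primary antibody was applied overnight at 4 °C and secondary for 1 h at 28 °C. Detection was by enhanced chemiluminescence.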"}, "HeLa [5]": {"system": "HeLa", "test": "Induction of apoptosis in human HeLa cells assessed as early apoptotic cells at 1 uM after 12 hrs by annexin-V FITC/propidium iodide staining based flow cytometric analysis relative to control", "assay_type": "functional", "method_in_brief": "(§2)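 Cells were grown in DMEM with 10% heat-inactivated FBS at 37 °C and 5% CO₂, then plated at 500,000 cells/well in 24-well plates. They were treated from a DMSO stock (DMSO ≤0.1%) for 8, 12 or 16 h. After a PBS wash, cells were resuspended in binding buffer (10 mM HEPES pH 7.4, 2.5 mM CaCl₂, 140 mM NaCl, 0.1% BSA), stained 40 min with FITC-annexin V, then with PI, and run on the flow cytometer immediately. Values are the mean of three independent experiments.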"}, "HeLa [6]": {"system": "HeLa", "test": "Cytotoxicity against human HeLa cells assessed as reduction in cell viability after 4 hrs by MTT assay", "assay_type": "functional, cell-based", "method_in_brief": "(§3)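 MTT: 10,000–20,000 cells/well attached for 16 h, then washed twice with serum-free RPMI. Treated with 1–200 µM for 4 h, 3 parallel runs per concentration. MTT added for 2 h; medium partly removed and isopropanol added. A590 read. Viability = (A treated − A doxorubicin)/(A medium − A doxorubicin)×100. Mean of three experiments, triplicate wells each.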"}, "MCF7 [7]": {"system": "MCF7", "test": "Induction of ROS generation in human MCF7 cells at 5 uM after 12 hrs by CM-H2DCFDA staining-based FACS analysis", "assay_type": "functional, cell-based", "method_in_brief": "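CM-H2DCFDA ROS: HeLa or MCF-7 cells at 2×10^6/well in 6-well plates treated with 5 μM (final) for 12 or 24 h at 37 °C. Cells harvested, washed with PBS, stained with CM-H2DCFDA in PBS 30 min at 37 °C, washed with ice-cold PBS. Read by FACScan with 488 nm argon laser.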"}, "MCF7 [8]": {"system": "MCF7", "test": "Induction of caspase-dependent apoptosis in human MCF7 cells assessed as activation of caspase-8 at 1 to 3 uM after 24 hrs by Western blot analysis", "assay_type": "functional, cell-based", "method_in_brief": "as §1"}, "HeLa [9]": {"system": "HeLa", "test": "Induction of caspase-dependent apoptosis in human HeLa cells assessed as activation of caspase-7 at 1 to 3 uM after 24 hrs by Western blot analysis", "assay_type": "functional, cell-based", "method_in_brief": "as §1"}, "MCF7 [10]": {"system": "MCF7", "test": "Induction of apoptosis in human MCF7 cells assessed as viable cells at 1 uM after 16 hrs by annexin-V FITC/propidium iodide staining based flow cytometric analysis relative to control", "assay_type": "functional", "details": "MCF7, 16 h, read-out: Activity", "method_in_brief": "as §2"}, "[11]": {"test": "Cytotoxicity against HEK293 cells assessed as cell viability at 200 uM after 4 hrs by MTT assay relative to control", "assay_type": "cell-based", "details": "human, read-out: Activity", "method_in_brief": "as §3"}, "MCF7 [12]": {"system": "MCF7", "test": "Induction of ROS generation in human MCF7 cells at 5 uM after 8 hrs by DCFH-DA staining-based fluorescence spectrophotometric analysis relative to control", "assay_type": "functional", "method_in_brief": "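DCFH-DA ROS: HeLa or MCF-7 cells at 2×10^6/well cultured 12 h, treated 4 or 8 h; t-BHP (10 μM) is the positive control. DCFH-DA 10 μM added for 10 min at 37 °C, cells washed twice with PBS. Fluorescence read at ex 485/em 520 nm. For the NAC arm, NAC (5 mM) is added to the medium before treatment.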"}, "MCF7 [13]": {"system": "MCF7", "test": "Effect on mitochondrial membrane potential in human MCF7 cells assessed as shift change at 5 uM after 2 hrs by Rhodamine 123 dye-based fluorescence assay", "assay_type": "functional, cell-based", "method_in_brief": "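Mitochondrial potential: HeLa or MCF-7 cells treated with 5 µM (final) for 1, 2, 4 and 8 h. Rhodamine 123 added, cells incubated 30 min at 37 °C, washed with PBS, and analysed by flow cytometry. Fluorescence histogram shift is compared with control.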"}, "MCF7 [14]": {"system": "MCF7", "test": "Induction of ERK/MAPK signal transduction pathway in human MCF7 cells assessed as increase in p21 level", "assay_type": "cell-based"}, "[15]": {"target": "MAP kinase p38 (Homo sapiens) (UniProt O15264+Q15759+Q16539+P53778)", "test": "Activation of MAPK p38 phosphorylation in human MCF7 cells assessed as increase in ratio of phosphorylated p38 to total p38 level at 5 uM by ELISA", "assay_type": "cell-based", "method_in_brief": "(§4)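 Cell-based ELISA: HeLa or MCF-7 cells (20×10^3/well) grown overnight at 37 °C, 5% CO2, treated with 5 μM, then fixed and blocked. Probed with rabbit anti-total and anti-phospho P38, JNK or ERK1/2 (1:100), then HRP anti-rabbit IgG. Result is the phospho/total ratio; inhibitor arms use […], […] or SP600125. n=3.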"}, "MCF7 [16]": {"system": "MCF7", "test": "Induction of ERK/MAPK signal transduction pathway in human MCF7 cells assessed as increase in p53 expression", "assay_type": "cell-based"}, "[17]": {"target": "Mitogen-activated protein kinase; ERK1/ERK2 (Homo sapiens) (UniProt P27361+P28482)", "sequence (P27361 whole entry, looked up)": "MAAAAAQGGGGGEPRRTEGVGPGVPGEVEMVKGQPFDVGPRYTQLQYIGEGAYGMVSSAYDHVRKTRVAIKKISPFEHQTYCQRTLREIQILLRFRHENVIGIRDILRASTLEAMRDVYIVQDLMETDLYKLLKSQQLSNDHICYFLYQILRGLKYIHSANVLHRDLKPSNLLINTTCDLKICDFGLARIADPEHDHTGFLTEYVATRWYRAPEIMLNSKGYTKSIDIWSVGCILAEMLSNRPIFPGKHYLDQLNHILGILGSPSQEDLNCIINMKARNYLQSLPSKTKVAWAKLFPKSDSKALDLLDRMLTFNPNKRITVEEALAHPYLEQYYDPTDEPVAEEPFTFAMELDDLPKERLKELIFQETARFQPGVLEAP", "sequence (P28482 whole entry, looked up)": "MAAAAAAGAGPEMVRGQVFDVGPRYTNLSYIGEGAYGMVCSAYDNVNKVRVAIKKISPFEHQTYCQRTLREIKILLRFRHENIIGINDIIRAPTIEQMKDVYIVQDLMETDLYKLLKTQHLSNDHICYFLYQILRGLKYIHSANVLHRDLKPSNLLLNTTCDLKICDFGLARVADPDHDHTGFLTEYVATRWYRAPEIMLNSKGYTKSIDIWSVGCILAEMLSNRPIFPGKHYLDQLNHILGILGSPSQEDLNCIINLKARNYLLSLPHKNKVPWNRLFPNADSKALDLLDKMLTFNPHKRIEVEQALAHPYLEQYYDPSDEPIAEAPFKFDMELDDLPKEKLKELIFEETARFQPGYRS", "test": "Activation of ERK1/2 phosphorylation in human HeLa cells assessed as increase in ratio of phosphorylated ERK1/2 to total ERK1/2 level at 5 uM by ELISA", "assay_type": "cell-based", "method_in_brief": "as §4"}},
  "note": "Active and inactive are the calls of the source. The calls are words filed in the database; no cut-off is given here.",
  "data": [
    {"compound": "Cn1cc(/C=N\\NC(=O)c2cn(C)c3ccc(Br)cc23)c2ccccc21", "values": [
      {"measurement": "Activity", "setting": "MCF7 [1]", "result": "Active"},
      {"measurement": "Activity", "setting": "MCF7 [2]", "result": "inactive"},
      {"measurement": "Activity", "setting": "HeLa [3]", "result": "Active"},
      {"measurement": "Activity", "setting": "HeLa [4]", "result": "inactive"},
      {"measurement": "Activity", "setting": "HeLa [5]", "result": 33.51, "unit": "%"},
      {"measurement": "Activity", "setting": "HeLa [6]", "result": "Dose-dependent effect"},
      {"measurement": "IC50", "setting": "HeLa [6]; Homo sapiens, HeLa, 4 h, read-out: IC50", "result": 1.69, "unit": "µM"},
      {"measurement": "Activity", "setting": "MCF7 [7]", "result": "Active"},
      {"measurement": "Activity", "setting": "MCF7 [8]", "result": "inactive"},
      {"measurement": "Activity", "setting": "HeLa [9]", "result": "inactive"},
      {"measurement": "viability at 1 µM", "setting": "MCF7 [10]", "result": 20.4, "unit": "%"},
      {"measurement": "viability at 4 h, 200 µM", "setting": "[11]", "result": 95, "unit": "%"},
      {"measurement": "Activity", "setting": "MCF7 [12]", "result": 48.3, "unit": "%"},
      {"measurement": "Activity", "setting": "MCF7 [13]", "result": "Active"},
      {"measurement": "Activity", "setting": "MCF7 [14]", "result": "Active"},
      {"measurement": "Activity", "setting": "[15]", "result": "Active"},
      {"measurement": "Activity", "setting": "MCF7 [16]", "result": "Active"},
      {"measurement": "Activity", "setting": "[17]", "result": "Active"}
    ]}
  ]
}
